Reference: ChEMBL document CHEMBL3632548, “Oxidized Metabolites of 20-Hydroxyecdysone and Their Activity on Skeletal Muscle Cells: Preparation of a Pair of Desmotropes with Opposite Bioactivities” (J Nat Prod, 2015)
The source made the active and inactive calls. The rule behind the calls is not given here.

What was measured:
[1] = Chemical stability of the compound in acidic media at pH 3 at room temperature; format: physicochemical; details: buffer
[2] = Chemical stability of the compound in basic media at pH 8 at room temperature; format: physicochemical; details: buffer
[3] = molecular target: RAC-alpha serine/threonine-protein kinase (Mus musculus) (UniProt P31750); experiment: Induction of Akt phosphorylation in mouse C2C12 cells at 30 ug/ml pretreated with compound for 24 hrs followed by fresh medium with compound addition measured after 2 hrs by Western blot analysis; format: cell-based
Outline: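 Differentiated C2C12 myotubes (8 days in horse serum medium) are exposed to 30 μg/mL compound in 10% FBS high-glucose DMEM for 24 h, without overnight serum starvation. Fresh medium with the same compound concentration is added for a further 2 h. Cells are lysed in SDS sample buffer, resolved on 10% SDS-PAGE, transferred to PVDF and probed for phospho- and total Akt.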

[4] = Chemical stability of the compound in neutral media at room temperature; format: physicochemical
C2C12 = experiment: Effect on glucose consumption in mouse C2C12 cells at 30 ug/ml after 24 hrs; format: functional, cell-based
Outline: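 C2C12 myoblasts are grown in high-glucose DMEM with 10% FBS at 37 °C, 5% CO2. At confluence they are switched to DMEM with 10% horse serum for 8 days to form myotubes. Myotubes are then given 10% FBS high-glucose DMEM with or without 30 μg/mL compound for 24 h. Glucose remaining in the medium is measured to calculate glucose consumption.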

[5] = Drug level in aqueous solution treated with 20-hydroxyecdysone at 120 mg incubated for 2 days measured at 0.5 to 48 hrs by HPLC-DAD analysis in presence of NaOH; format: physicochemical; details: in vivo
Outline: (§1)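 20E (120 mg) is stirred at room temperature (22−25 °C) in 70% aqueous MeOH with 2% NaOH, and aliquots are taken over time. Analysis is by analytical HPLC on a C18 column with an aqueous acetonitrile gradient and 9.6% acetic acid, 1 mL/min. Compounds are quantified from peak AUC at each λmax against calibration dilutions and expressed relative to initial 20E. Three independent experiments; one-phase decay regression.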

[6] = Drug level in aqueous solution treated with (2S,3R,10R,13R,14S,17S)-2,3,6,14-tetrahydroxy-10,13-dimethyl-17-((2R,3R)-2,3,6-trihydroxy-6-methylheptan-2-yl)-3,4,10,11,12,13,14,15,16,17-decahydro-1H-cyclopenta[a]phenanthren-7(2H)-one at pH 8; format: physicochemical; details: buffer
[7] = Drug level in aqueous solution treated with (2S,3R,5R,9R,10R,13R,14S,17S)-2,3,14-trihydroxy-10,13-dimethyl-17-((2R,3R)-2,3,6-trihydroxy-6-methylheptan-2-yl)-2,3,4,5,9,11,12,13,14,15,16,17-dodecahydro-1H-cyclopenta[a]phenanthren-6(10H)-one at 120 mg incubated for 2 days measured at 0.5 to 48 hrs by HPLC-DAD analysis in presence of NaOH; format: physicochemical; details: in vivo
Outline: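 120 mg 20E stirred with 100 mg NaOH at room temperature (22−25 °C) and sampled over time. Samples were analysed by HPLC on a C18 column using an aqueous acetonitrile gradient with acetic acid at 1 mL/min. Peak AUC was read at each compound's λmax and calibrated against dilutions of isolated compounds. Amounts are relative to initial 20E; three independent experiments.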

[8] = Half life of the compound by HPLC analysis in presence of NaOH; format: physicochemical; outline: as §1
[9] = Chemical stability of the compound at 80 degC; format: physicochemical
[10] = Drug level in aqueous solution treated with (2S,3R,10R,13R,14S,17S)-2,3,6,14-tetrahydroxy-10,13-dimethyl-17-((2R,3R)-2,3,6-trihydroxy-6-methylheptan-2-yl)-3,4,10,11,12,13,14,15,16,17-decahydro-1H-cyclopenta[a]phenanthren-7(2H)-one at pH 3; format: physicochemical; details: buffer
[11] = Drug level in aqueous solution treated with (2S,3R,5R,10S,13R,17S)-2,3,7-trihydroxy-10,13-dimethyl-17-((2R,3R)-2,3,6-trihydroxy-6-methylheptan-2-yl)-2,3,4,5,12,13,16,17-octahydro-1H-cyclopenta[a]phenanthren-6(10H)-one at 80 degC after 4 days; format: physicochemical; details: buffer, 96 h
[12] = Drug level in aqueous solution treated with 20-hydroxyecdysone at 120 mg at pH 6 to 6.5 measured at 6 to 7 hrs hrs by HPLC-DAD analysis; format: physicochemical; details: in vivo
Outline: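 20E was reacted with NaOH at room temperature, and the mixture was set to pH 6−6.5 with acetic acid before evaporation under nitrogen. Products were quantified by C18 HPLC with an aqueous acetonitrile gradient, using AUC at λmax against calibration dilutions of isolated compounds. Amounts are expressed relative to initial 20E.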

RAC-alpha serine/threonine-protein kinase (Mus musculus), sequence (P31750 whole entry): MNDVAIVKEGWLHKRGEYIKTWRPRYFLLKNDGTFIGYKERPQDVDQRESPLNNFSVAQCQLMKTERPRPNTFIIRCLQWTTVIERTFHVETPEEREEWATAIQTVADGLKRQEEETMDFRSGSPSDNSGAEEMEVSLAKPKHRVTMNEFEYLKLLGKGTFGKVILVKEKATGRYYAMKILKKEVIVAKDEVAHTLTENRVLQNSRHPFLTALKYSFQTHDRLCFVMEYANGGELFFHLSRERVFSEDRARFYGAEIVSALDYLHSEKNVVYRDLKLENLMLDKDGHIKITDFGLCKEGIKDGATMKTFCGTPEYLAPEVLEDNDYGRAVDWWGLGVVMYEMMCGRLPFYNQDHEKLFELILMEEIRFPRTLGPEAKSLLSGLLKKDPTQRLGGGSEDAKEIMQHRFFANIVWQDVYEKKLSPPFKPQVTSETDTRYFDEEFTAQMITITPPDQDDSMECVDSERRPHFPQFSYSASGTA

Compound: CC(C)(O)CC[C@@H](O)[C@](C)(O)[C@H]1CC=C2C3=C(O)C(=O)[C@@H]4C[C@@H](O)[C@@H](O)C[C@]4(C)C3=CC[C@@]21C
- Stability [1]: Stable
- Stability [2]: Stable
- Activity [3]: inactive
- Stability [4]: Stable
- Activity (C2C12): inactive
- Drug metabolism [5]: metabolite_detected
- Drug metabolism [6]: metabolite_detected

Compound: CC(C)(O)CC[C@@H](O)[C@](C)(O)[C@H]1CC[C@@]2(O)C3=CC(=O)[C@H]4C[C@@H](O)[C@@H](O)C[C@]4(C)[C@@]3(O)CC[C@]12C
- Activity [3]: Active
- Activity (C2C12): inactive
- Drug metabolism [7]: metabolite_detected

Compound: CC(C)(O)CC[C@@H](O)[C@](C)(O)[C@H]1CC[C@@]2(O)C3=CC(=O)[C@@H]4C[C@@H](O)[C@@H](O)C[C@]4(C)[C@H]3CC[C@]12C [20-HYDROXYECDYSONE]
- Activity [3]: inactive
- Activity (C2C12): inactive
- half-life [8]: 1.39 h

Compound: CC(C)(O)CC[C@@H](O)[C@](C)(O)[C@H]1CC[C@@]2(O)C3=CC(=O)[C@@H]4C[C@@H](O)[C@@H](O)C[C@]4(C)[C@@]3(O)CC[C@]12C
- Activity (C2C12): inactive
- Drug metabolism [7]: metabolite_detected

Compound: CC(C)(O)CC[C@@H](O)[C@](C)(O)[C@H]1CC[C@@]2(O)C3=CC(=O)[C@@H]4C[C@@H](O)[C@@H](O)C[C@]4(C)C3=CC[C@]12C
- Activity (C2C12): inactive

Compound: CC(C)(O)CC[C@@H](O)[C@](C)(O)[C@H]1CC=C2C3=C(CC[C@@]21C)[C@@]1(C)C[C@H](O)[C@H](O)CC1=C(O)C3=O
- Stability [1]: Stable
- Stability [9]: Stable
- Stability [2]: Stable
- Drug metabolism [10]: metabolite_detected
- Activity [3]: Active
- Stability [4]: Stable
- Activity (C2C12): inactive
- Drug metabolism [11]: metabolite_detected
- Drug metabolism [12]: metabolite_detected

Compound: CC(C)(O)CC[C@@H](O)[C@](C)(O)[C@H]1CC[C@@]2(O)C3=C(CC[C@]12C)[C@@]1(C)C[C@H](O)[C@H](O)CC1=C(O)C3=O
- Activity (C2C12): inactive
- Drug metabolism [5]: metabolite_detected
